Experimental data published in ChEMBL document CHEMBL1137675, “Convenient one-pot synthesis of novel 2-substituted benzimidazoles, tetrahydrobenzimidazoles and imidazoles and evaluation of their in vitro antibacterial and antifungal activities” (2009).
≈ marks a conversion by molar mass, not a printed value.

Experiments:
Aspergillus niger [1] = assay: Antifungal activity against Aspergillus niger at 28 degC after 72 hrs; assay type: functional
Outline: (§1)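 Filamentous fungi were kept on SDA at 28 °C. Spores from 7-day cultures were suspended in sterile normal saline to about 10⁵ cfu/ml, and about 0.1 ml was spread on SDA plates. Compounds were serially diluted two-fold in DMSO and impregnated on 8 mm discs, with a solvent control disc on each plate. Plates were held at 28 °C for 72 h or more, and inhibition zone diameter was read in mm.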

Trichoderma viride [2] = assay: Antifungal activity against Trichoderma viride at 30 ug/disk at 28 degC after 72 hrs; assay type: functional, organism-based
Outline: (§2)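 Disc diffusion on SDA; cultures were kept at 28 °C. Spores from 7-day cultures were suspended in sterile normal saline ([…] NaCl as printed) and diluted to about 10⁵ cfu/ml; about 0.1 ml was spread per plate. 8 mm discs carried compound from a DMSO stock, alongside a solvent disc and a nystatin disc. After 72 h or more at 28 °C, inhibition-zone diameter was read in mm.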

Trichoderma viride [3] = assay: Antifungal activity against Trichoderma viride at 28 degC after 72 hrs; assay type: functional; outline: as §1
Helminthosporium [4] = assay: Antifungal activity against Helminthosporium oryzae 2537 ICAR at 30 ug/disk at 28 degC after 72 hrs; assay type: functional, organism-based; outline: as §2
Aspergillus niger [5] = assay: Antifungal activity against Aspergillus niger at 30 ug/disk at 28 degC after 72 hrs; assay type: functional, organism-based; outline: as §2
Penicillium sp. [6] = assay: Antifungal activity against Penicillium sp. at 30 ug/disk at 28 degC after 72 hrs; assay type: functional, organism-based; outline: as §2
Penicillium sp. [7] = assay: Antifungal activity against Penicillium sp. at 28 degC after 72 hrs; assay type: functional; outline: as §1
Candida albicans [8] = assay: Antifungal activity against Candida albicans IOA-109 at 30 ug/disk at 37 degC after 18 to 48 hrs; assay type: functional, organism-based
Outline: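 Disc diffusion on SDA. Inoculum was grown overnight in SD broth at 37 °C, centrifuged, and resuspended in sterile NSS to 10⁵ cfu/ml; about 0.1 ml was spread per plate. 8 mm discs carried compound from a DMSO stock, alongside a solvent disc and a nystatin disc. After 18–48 h at 37 °C, inhibition-zone diameter was read in mm.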

Helminthosporium [9] = assay: Antifungal activity against Helminthosporium oryzae 2537 ICAR at 28 degC after 72 hrs; assay type: functional; outline: as §1
Candida albicans [10] = assay: Antifungal activity against Candida albicans IOA-109 at 37 degC after 18 to 48 hrs; assay type: functional
Salmonella typhimurium [11] = assay: Antibacterial activity against Salmonella Typhimurium MTCC 98 at 37 degC after 24 hrs by filter paper disk method; assay type: functional, Salmonella enterica subsp. enterica serovar Typhimurium; details: for MIC: Salmonella enterica, MTCC 98, 24 h
Outline: (§3)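 Compounds were taken from a 1 mg/ml DMSO stock and serially diluted two-fold over a 300 to 18.75 range, then loaded onto sterile 8 mm paper discs. Bacteria were grown overnight in nutrient broth at 37 °C, pelleted, and resuspended in sterile NSS to 10⁵ cfu/ml. About 0.1 ml was spread on NA plates. Plates were incubated 24 h at 37 °C with a solvent control disc, and inhibition zone diameter was read in mm.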

Bacillus subtilis [12] = assay: Antibacterial activity against Bacillus subtilis ATCC 6051 at 37 degC after 24 hrs by filter paper disk method; assay type: functional; details: for MIC: Bacillus subtilis, ATCC 6051, 24 h; outline: as §3
Staphylococcus aureus [13] = assay: Antibacterial activity against Staphylococcus aureus MSSA 22 at 37 degC after 24 hrs by filter paper disk method; assay type: functional; details: for MIC: Staphylococcus aureus, MSSA 22, 24 h; outline: as §3
Escherichia coli [14] = assay: Antibacterial activity against Escherichia coli K-12 at 37 degC after 24 hrs by filter paper disk method; assay type: functional; details: for MIC: Escherichia coli, K-12, 24 h; outline: as §3
Salmonella typhimurium [15] = assay: Antibacterial activity against Salmonella Typhimurium MTCC 98 at 30 ug/disk at 37 degC after 24 hrs by filter paper disk method; assay type: functional, Salmonella enterica subsp. enterica serovar Typhimurium; details: Salmonella enterica, MTCC 98, 24 h; read-out: DIZ
Outline: (§4)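 Chloramphenicol was given as a reference antibiotic disc. Bacteria were grown overnight in nutrient broth at 37 °C and adjusted to 10⁵ cfu/ml in sterile NSS. About 0.1 ml was spread on NA plates next to 8 mm discs, including a solvent disc. Plates were incubated 24 h at 37 °C, and zones of inhibition were measured in mm.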

Bacillus subtilis [16] = assay: Antibacterial activity against Bacillus subtilis ATCC 6051 at 30 ug/disk at 37 degC after 24 hrs by filter paper disk method; assay type: functional; details: ATCC 6051, 24 h, read-out: DIZ; outline: as §4
Escherichia coli [17] = assay: Antibacterial activity against Escherichia coli K-12 at 30 ug/disk at 37 degC after 24 hrs by filter paper disk method; assay type: functional; details: K-12, 24 h, read-out: DIZ
Outline: (§5)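 Disc diffusion on nutrient agar. Inoculum was grown overnight in NA broth at 37 °C, centrifuged, and resuspended in sterile NSS to 10⁵ cfu/ml; about 0.1 ml was spread per plate. Sterile 8 mm discs carried compound, with a 1 mg/ml DMSO stock diluted two-fold from 300 to 18.75. Controls were a solvent disc and a chloramphenicol disc. After 24 h at 37 °C, inhibition-zone diameter was read in mm.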

Staphylococcus aureus [18] = assay: Antibacterial activity against Staphylococcus aureus MSSA 22 at 30 ug/disk at 37 degC after 24 hrs by filter paper disk method; assay type: functional; details: MSSA 22, 24 h, read-out: DIZ; outline: as §5

Compound | diameter of the inhibition zone (DIZ) (Aspergillus niger [1]) [mm] | MIC (Aspergillus niger [1]; Aspergillus niger, 72 h) [µg/mL] | diameter of the inhibition zone (DIZ) (Salmonella typhimurium [11]) [mm] | MIC (Salmonella typhimurium [11]) [µg/mL] | diameter of the inhibition zone (DIZ) (Trichoderma viride [3]) [mm] | MIC (Trichoderma viride [3]; Trichoderma viride, 72 h) [µg/mL] | diameter of the inhibition zone (DIZ) (Bacillus subtilis [12]) [mm] | MIC (Bacillus subtilis [12]) [µg/mL] | diameter of the inhibition zone (DIZ) (Penicillium sp. [7]) [mm] | MIC (Penicillium sp. [7]; Penicillium sp., 72 h) [µg/mL] | diameter of the inhibition zone (DIZ) (Staphylococcus aureus [13]) [mm] | MIC (Staphylococcus aureus [13]) [µg/mL] | diameter of the inhibition zone (DIZ) (Escherichia coli [14]) [mm] | MIC (Escherichia coli [14]) [µg/mL] | diameter of the inhibition zone (DIZ) (Helminthosporium [9]) [mm] | MIC (Helminthosporium [9]; Helminthosporium, 72 h) [µg/mL] | diameter of the inhibition zone (DIZ) (Candida albicans [10]) [mm] | MIC (Candida albicans [10]; Candida albicans, IOA-109) [µg/mL] | also measured
NYSTATIN |  |  |  |  |  |  |  |  |  |  |  |  |  |  |  |  |  |  | MIC (Aspergillus niger [1]): 12.5 µg/mL; inhibition zone (IZ) (Trichoderma viride [2]): 15 mm; MIC (Trichoderma viride [3]): 6 µg/mL; inhibition zone (IZ) (Helminthosporium [4]): 18 mm; inhibition zone (IZ) (Aspergillus niger [5]): 18 mm; inhibition zone (IZ) (Penicillium sp. [6]): 20 mm; MIC (Penicillium sp. [7]): 6 µg/mL; inhibition zone (IZ) (Candida albicans [8]): 20 mm; MIC (Helminthosporium [9]): 12.5 µg/mL; MIC (Candida albicans [10]): 6 µg/mL
CCCCCC[C@@H](O)C/C=C\CCCCCCCc1ncc[nH]1 | 13 | 150 (≈ 468 µM) | 12 | 75 (≈ 234 µM) | 6 | 75 (≈ 234 µM) | 18 | 37.5 (≈ 117 µM) | 18 | 150 (≈ 468 µM) | 15 | 150 (≈ 468 µM) | 12 | 150 (≈ 468 µM) | 13 | 150 (≈ 468 µM) | 18 | 75 (≈ 234 µM) | 
O=C(N[C@H](CO)[C@H](O)c1ccc([N+](=O)[O-])cc1)C(Cl)Cl [CHLORAMPHENICOL] |  |  |  | 6 (≈ 18.6 µM) |  |  |  | 6 (≈ 18.6 µM) |  |  |  | 12.5 (≈ 38.7 µM) |  | 12.5 (≈ 38.7 µM) |  |  |  |  | zone of inhibition at 30 µg/disc (Salmonella typhimurium [15]): 20 mm; zone of inhibition at 30 µg/disc (Bacillus subtilis [16]): 24 mm; zone of inhibition at 30 µg/disc (Escherichia coli [17]): 25 mm; zone of inhibition at 30 µg/disc (Staphylococcus aureus [18]): 26 mm
CCCCCCCC/C=C/CCCCCCCc1ncc[nH]1 | 12 | 150 (≈ 493 µM) | 11 | 75 (≈ 246 µM) | 4 | 75 (≈ 246 µM) | 19 | 37.5 (≈ 123 µM) | 17 | 150 (≈ 493 µM) | 15 | 150 (≈ 493 µM) | 11 | 150 (≈ 493 µM) | 12 | 150 (≈ 493 µM) | 18 | 75 (≈ 246 µM) | 
C=CCCCCCCCCc1ncc[nH]1 | 11 | 150 (≈ 727 µM) | 14 | 74 (≈ 359 µM) | 6 | 75 (≈ 363 µM) | 22 | 37.5 (≈ 182 µM) | 16 | 150 (≈ 727 µM) | 16 | 150 (≈ 727 µM) | 15 | 150 (≈ 727 µM) | 12 | 150 (≈ 727 µM) | 19 | 75 (≈ 363 µM) | 
CCCCCCCC/C=C/CCCCCCCc1nc2c([nH]1)CCCC2 | 13 | 37.5 (≈ 105 µM) | 10 | 75 (≈ 209 µM) | 6 | 37.5 (≈ 105 µM) | 19 | 75 (≈ 209 µM) | 17 | 75 (≈ 209 µM) | 16 | 75 (≈ 209 µM) | 17 | 150 (≈ 418 µM) | 12 | 150 (≈ 418 µM) | 18 | 75 (≈ 209 µM) | 
CCCCCCCC/C=C/CCCCCCCc1nc2cc(Cl)ccc2[nH]1 | 15 | 37.5 (≈ 96.4 µM) | 15 | 37.5 (≈ 96.4 µM) | 9 | 37.5 (≈ 96.4 µM) | 18 | 75 (≈ 193 µM) | 19 | 37.5 (≈ 96.4 µM) | 20 | 37.5 (≈ 96.4 µM) | 18 | 75 (≈ 193 µM) | 16 | 75 (≈ 193 µM) | 18 | 37.5 (≈ 96.4 µM) | 
C=CCCCCCCCCc1nc2cc([N+](=O)[O-])ccc2[nH]1 | 15 | 37.5 (≈ 124 µM) | 12 | 37.5 (≈ 124 µM) | 8 | 37.5 (≈ 124 µM) | 19 | 37.5 (≈ 124 µM) | 18 | 37.5 (≈ 124 µM) | 22 | 150 (≈ 498 µM) | 20 | 75 (≈ 249 µM) | 10 | 75 (≈ 249 µM) | 18 | 37.5 (≈ 124 µM) | 
CCCCC/C=C\CC[C@H](O)CCCCCCCc1nc2cc([N+](=O)[O-])ccc2[nH]1 | 14 | 37.5 (≈ 90.2 µM) | 13 | 37.5 (≈ 90.2 µM) | 9 | 37.5 (≈ 90.2 µM) | 22 | 37.5 (≈ 90.2 µM) | 19 | 37.5 (≈ 90.2 µM) | 19 | 37.5 (≈ 90.2 µM) | 18 | 37.5 (≈ 90.2 µM) | 14 | 75 (≈ 180 µM) | 19 | 37.5 (≈ 90.2 µM) | 
